The record followed here is ChEMBL document CHEMBL1909521, “A class of novel N-(1-methyl-β-carboline-3-carbonyl)-N'-(aminoacid-acyl)-hydrazines: aromatization leaded design, synthesis, in vitro anti-platelet aggregation/in vivo anti-thrombotic evaluation and 3D QSAR analysis” (Eur J Med Chem, 2011).

For experiment [1], the system named is Rattus norvegicus. The experiment is described as follows: Antithrombotic activity in Wister rat assessed as reduction of thrombus weight at 160 to 165 umol/kg, po (reference value: 31.87 +/- 1.71 mg). The format is functional.
A short description of experiment [2]: Antiaggregatory activity in pig platelets assessed as inhibition of platelet-activating factor-induced platelet aggregation after 5 mins. The format is functional, cell-based. The settings on record: Sus scrofa. A digest of the protocol:
(§1)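 Pig blood (6 pigs) was spun at 1000 rpm for 10 min to give PRP, then 1500 rpm for 10 min to give PPP. PRP was adjusted to 2×10^8 platelets/ml with autologous PPP. Compound (final 100 µM to 0.001 µM, diluted in NS) or NS was added before agonist: ADP 10 µM, AA 350 µM or PAF 0.1 µM final. Aggregation was read optically at 37 °C for 5 min, in sixplicate. IC50 came from the concentration–inhibition curve.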

Experiment [3] in a line: Antiaggregatory activity in pig platelets assessed as inhibition of adenosine diphosphate-induced platelet aggregation after 5 mins. The settings on record: Sus scrofa. The format is functional, cell-based. A digest of the protocol: as §1
Experiment [4] in a line: Antiaggregatory activity in pig platelets assessed as inhibition of arachidonic acid-induced platelet aggregation after 5 mins. The format is functional, cell-based. The settings on record: Sus scrofa. An outline of the steps:
as §1

Experiment [5] relates to Rattus norvegicus. Nature of the experiment: Antithrombotic activity in Wister rat assessed as reduction of thrombus weight at 1 nmol/kg, po (reference value: 31.87 +/- 1.71 mg). The format is functional.
For experiment [6], the system named is Rattus norvegicus. Nature of the experiment: Antithrombotic activity in Wister rat assessed as reduction of thrombus weight at 0.1 nmol/kg, po (reference value: 31.87 +/- 1.71 mg). The format is functional.
Experiment [7] has as its system Rattus norvegicus. The experiment is described as follows: Antithrombotic activity in Wister rat assessed as reduction of thrombus weight at 0.01 nmol/kg, po (reference value: 31.87 +/- 1.71 mg). The format is functional.
Experiment [8] deals with Rattus norvegicus. Nature of the experiment: Antithrombotic activity in po dosed Wister rat assessed as reduction of thrombus weight. The format is functional, organism-based.

The structures appear in SMILES notation.

For `CC(=O)Oc1ccccc1C(=O)O` [ASPIRIN], in the experiment on Rattus norvegicus [1], the Activity is on record as 18.86 mg.

By IC50 is commonly meant the concentration that inhibits the measured activity by half. In the case of `Cc1nc(C(=O)NNC(=O)[C@@H](N)C(C)C)cc2c1[nH]c1ccccc12`, the figures for the IC50 in experiment [2], in experiment [3] and in experiment [4] were 2 µM, 20.8 µM and 0.3 µM, respectively. The Activity in the experiment on Rattus norvegicus [5] is 18.3 mg; in the experiment on Rattus norvegicus [6], 23.8 mg; in the experiment with Rattus norvegicus [7] it was 27.12 mg; with Rattus norvegicus [8], “Dose-dependent effect”.
